According to ChEMBL document CHEMBL1255454, “Systematic approach to optimizing specifically targeted antimicrobial peptides against Streptococcus mutans” (2010):
The source made the active and inactive calls. The rule behind the calls is not given here.

Experiments:
[1] = test system: Streptococcus mutans; assay: Antimicrobial activity against Streptococcus mutans UA159 assessed as inhibition of bacterial biofilm formation at 25 uM after 3 mins by fluorescence assay; format: functional
Outline: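 S. mutans UA159 overnight culture was diluted 1:5,000 in TH with 1% sucrose and grown as biofilm for 24 h. Biofilms were exposed 3 min at room temperature to 25 µM fluorescein-labelled peptide in HEPES/NaHCO3/NaCl/MgCl2 buffer with 0.1% CTAB, pH 7.4, then washed twice. Green fluorescence images were taken and biofilm-associated green pixels quantified as binding intensity units.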

[2] = test system: Streptococcus mutans; assay: Antimicrobial activity against Streptococcus mutans UA159 after 16 to 20 hrs by broth microdilution assay; format: functional
Outline: (§1)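 Broth microdilution. Twofold peptide dilutions were made in 50% BHI–50% sterile water for oral streptococci and in 1× Mueller-Hinton broth for the other bacteria. First round 500 to 0.97 µg/ml; a second round of 64 to 0.5 µg/ml was run in some cases, reporting its mode. Inoculum ~1 × 10^5 CFU/ml, 37°C for 16–20 h. Read A600; MIC taken as complete inhibition or ≥90% turbidity reduction versus peptide-free control.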

[3] = test system: Streptococcus sanguinis; assay: Antimicrobial activity against Streptococcus sanguinis NY101 after 16 to 20 hrs by broth microdilution assay; format: functional; outline: as §1
[4] = test system: Streptococcus mitis; assay: Antimicrobial activity against Streptococcus mitis ATCC 903 after 16 to 20 hrs by broth microdilution assay; format: functional; outline: as §1
[5] = Antimicrobial activity against Streptococcus gordonii Challis DL1 after 16 to 20 hrs by broth microdilution assay; format: functional, Streptococcus gordonii str. Challis; outline: as §1
[6] = test system: Staphylococcus aureus; assay: Antimicrobial activity against methicillin-resistant Staphylococcus aureus after 16 to 20 hrs by broth microdilution assay; format: functional
Outline: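 MRSA grown aerobically in BHI at 37°C. Broth microdilution: 2-fold peptide dilutions in 1× Mueller-Hinton broth, first round 500 to 0.97 µg/ml; if activity below 62.5 µg/ml, sometimes a second round at 64 to 0.5 µg/ml, reporting the mode. Inoculum ~1 × 10^5 CFU/ml, 37°C for 16-20 h. A600 read. MIC = lowest concentration giving complete inhibition or ≥90% turbidity reduction versus peptide-free control.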

[7] = test system: Pseudomonas aeruginosa; assay: Antimicrobial activity against Pseudomonas aeruginosa PAK after 16 to 20 hrs by broth microdilution assay; format: functional; outline: as §1
[8] = test system: Streptococcus mutans; assay: Antimicrobial activity against Streptococcus mutans UA159 at 25 ug/ml after 30 mins by time-kill assay; format: functional
Outline: (§2)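 Time-kill. Overnight cultures were diluted in BHI to A600 0.08 and treated with peptide at 25 µg/ml for 30 s to 2 h. Aliquots were diluted 1:50 in BHI, held on ice, plated and counted after 24 h as surviving CFU/ml. Three independent experiments, mean with SD; unpaired Student t test.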

[9] = test system: Streptococcus mitis; assay: Antimicrobial activity against Streptococcus mitis ATCC 903 at 25 ug/ml after 30 mins by time-kill assay; format: functional, organism-based; outline: as §2
[10] = test system: Streptococcus gordonii str. Challis; assay: Antimicrobial activity against Streptococcus gordonii Challis DL1 at 25 ug/ml after 30 mins by time-kill assay; format: functional; outline: as §2
[11] = test system: Streptococcus sanguinis; assay: Antimicrobial activity against Streptococcus sanguinis NY101 at 25 ug/ml after 30 mins by time-kill assay; format: functional, organism-based; outline: as §2
[12] = test system: Streptococcus mutans; assay: Antimicrobial activity against Streptococcus mutans UA159 assessed as inhibition of viability of bacterial biofilm at 25 ug/ml treated for 1 min measured after 4 hrs; format: functional
Outline: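 S. mutans biofilms were seeded from overnight culture diluted 1:50 in TH broth with 0.5% sucrose, centrifuged, and grown 4 h anaerobically at 37°C. They were exposed to peptide in 1× PBS for about 1 min, washed, and given fresh TH broth without sucrose. Recovery was read as A600 after 4 h anaerobic incubation at 37°C. Three experiments; unpaired t test.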

[13] = test system: Streptococcus mutans; assay: Antimicrobial activity against Streptococcus mutans JM11 assessed as inhibition of bacterial biofilm formation at 50 uM after 10 mins; format: functional
Outline: (§3)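 Mixed-species biofilms were grown 24 h at 37°C anaerobically in TH with 50% filter-sterilized pooled human saliva and 1% sucrose. Inoculum: S. mutans JM11 at 1 × 10^6 CFU/well plus S. oralis, S. gordonii, S. sanguinis, S. mitis and S. salivarius at 2 × 10^5 CFU/well each. Survivors were plated on TH agar for total streptococci and on TH agar with 800 µg/ml spectinomycin for JM11. Detection limit 100 CFU/ml.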

[14] = test system: Streptococcus oralis; assay: Antimicrobial activity against Streptococcus oralis assessed as inhibition of bacterial biofilm formation at 50 uM after 10 mins; format: functional; outline: as §3
[15] = test system: Streptococcus gordonii; assay: Antimicrobial activity against Streptococcus gordonii assessed as inhibition of bacterial biofilm formation at 50 uM after 10 mins; format: functional; outline: as §3
[16] = test system: Streptococcus sanguinis; assay: Antimicrobial activity against Streptococcus sanguinis assessed as inhibition of bacterial biofilm formation at 50 uM after 10 mins; format: functional; outline: as §3
[17] = test system: Streptococcus mitis; assay: Antimicrobial activity against Streptococcus mitis assessed as inhibition of bacterial biofilm formation at 50 uM after 10 mins; format: functional; outline: as §3
[18] = test system: Streptococcus salivarius; assay: Antimicrobial activity against Streptococcus salivarius assessed as inhibition of bacterial biofilm formation at 50 uM after 10 mins; format: functional; outline: as §3

Substance | inhibition [1] | MIC [2] | MIC [3] | MIC [4] | MIC [5] | MIC [6] | MIC [7] | Activity [8] | Activity [9] | Activity [10] | Activity [11] | inhibition [12] | inhibition [13] | inhibition [14] | inhibition [15] | inhibition [16] | inhibition [17] | inhibition [18]
H-FIKHFIHRFGGGFKKFWKWFRRF-NH2 | Active | 4 µg/mL | 16 µg/mL | 32 µg/mL | 62.5 µg/mL | 16 µg/mL | 62.5 µg/mL | Active | Active | Active | Active | Active | Active | inactive | inactive | inactive | inactive | inactive
H-FKKFWKWFRRF-NH2 | Active | 8 µg/mL | 32 µg/mL | 16 µg/mL | 16 µg/mL | 16 µg/mL | 32 µg/mL | Active | Active | Active | Active | Active | Active | inactive | inactive | inactive | inactive | inactive
